ChEMBL document CHEMBL4613249, “Serendipitous Discovery of Leucine and Methionine Depletion Agents during the Search for Polyamine Transport Inhibitors” (J Med Chem, 2020)
Activity calls are given as the source filed them.

Key:
[1] = target: Large neutral amino acids transporter small subunit 1 (Homo sapiens) (UniProt Q01650); experiment: Inhibition of LAT1-mediated amino acid transport in human L3.6PL cells assessed as reduction in intracellular methionine level by measuring methionine level per mg protein in cell lysate at 5 uM measured after 72 hrs by LCMS analysis (reference value: 167 +/- 67 pmol/mg); type: cell-based
Summary of the method: (§1)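 L3.6pl cells (50,000 cells/mL, 10 mL, 1 mM aminoguanidine) were seeded in poly-lysine-treated 9 cm dishes and incubated overnight at 37°C. They were then dosed with compound at 2, 5 or 7 μM from PBS stocks (2, 5, 7 mM) and incubated 72 h. Runs were done in triplicate, with amino acid levels per mg protein.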

[2] = test system: CHO-MG; experiment: Induction of polyamine efflux in aminoguanidine pretreated CHO-MG cells assessed as reduction in cell viability measured after 72 hrs in presence of spermine by MTS assay; type: ADME, cell-based, Cricetulus griseus; conditions: chinese hamster
[3] = test system: L3.6pl; experiment: Effect on polyamine level in human L3.6PL cells assessed as methionine level human L3.6PL cells assessed per mg protein in supernatant at 2 uM pretreated with aminoguanidine for 24 hrs followed by compound treatment after 72 hrs by LCMS analysis (reference value: 22834 +/- 1984 pmol/mg); type: functional
[4] = test system: L3.6pl; experiment: Effect on polyamine level in human L3.6PL cells assessed as phenylalanine level per mg protein in supernatant at 2 uM measured after 72 hrs in presence of amine oxidase suppressor aminoguanidine by LCMS analysis (reference value: 14299 +/- 7194 pmol/mg); type: functional
[5] = test system: CHO-K1; experiment: Cytotoxicity against CHOK1 cells assessed as effect on cell growth up to 6 uM measured after 48 hrs by MTS assay; type: cell-based, Cricetulus griseus; conditions: chinese hamster, cho-k1, 48 h
[6] = test system: L3.6pl; experiment: Effect on polyamine level in human L3.6PL cells assessed as glutamic acid level per mg protein in supernatant at 5 uM measured after 72 hrs in presence of amine oxidase suppressor aminoguanidine by LCMS analysis (reference value: 23412 +/- 3983 pmol/mg)
[7] = test system: L3.6pl; experiment: Effect on polyamine level in human L3.6PL cells assessed as decrease in intracellular spermine level at 7 uM measured after 72 hrs in presence of amine oxidase suppressor aminoguanidine by LCMS analysis relative to control; type: functional; set-up: scale not given: the % may be the effect or the level left
Summary of the method: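 L3.6pl cells, 50,000 cells/mL in 10 mL per Petri dish with 1 mM aminoguanidine, plated overnight. Dosed with compound at 2, 5 or 7 μM from PBS stocks, then 72 h at 37°C. Intracellular polyamines measured by N-dansylation and HPLC, in duplicate, as nmol/mg protein against a parallel untreated control.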

[8] = target: Large neutral amino acids transporter small subunit 1 (Homo sapiens) (UniProt Q01650); experiment: Inhibition of LAT1-mediated [3H]-leucine uptake in human L3.6PL cells measured after 2 mins by scintillation counting analysis; type: cell-based
[9] = target: Large neutral amino acids transporter small subunit 1 (Homo sapiens) (UniProt Q01650); experiment: Induction of LAT1-mediated polyamine efflux in human L3.6PL cells assessed as increase in [3H]leucine efflux at 60 uM measured after 30 mins at 37 degC in presence of LAT1 inhibitor JPH-203 by scintillation counting method; type: cell-based
[10] = target: Large neutral amino acids transporter small subunit 1 (Homo sapiens) (UniProt Q01650); experiment: Induction of LAT1-mediated polyamine efflux in aminoguanidine pretreated human L3.6PL cells assessed as reduction in cell viability at 5 uM measured after 72 hrs in presence of spermine by MTS assay; type: cell-based
Summary of the method: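 L3.6pl cells pre-incubated 24 h with 250 μM aminoguanidine. Then given increasing compound plus putrescine, spermidine or spermine, each fixed at 1 or 5 μM, for 72 h at 37°C. Growth by MTS relative to untreated control.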

[11] = test system: L3.6pl; experiment: Effect on polyamine level in human L3.6PL cells assessed as agmatine level per mg protein in supernatant at 5 uM measured after 72 hrs in presence of amine oxidase suppressor aminoguanidine by LCMS analysis (reference value: 101 pmol/mg); type: functional
[12] = test system: CHO-K1; experiment: Inhibition of polyamine transporter in DFMO-treated CHOK1 cells assessed as prevention of spermidine entry into cells by measuring rescue of DFMO-induced reduction in cell growth at 1 to 6 uM measured after 48 hrs in presence of amine oxidase suppressor aminoguanidine by MTS assay; type: cell-based; conditions: Cricetulus griseus
Summary of the method: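 CHO K1 cells (1000 cells/well) were pre-incubated 24 h with 1 mM aminoguanidine. They were then given fixed DFMO (4.2 mM) and spermidine (1 μM) plus increasing compound doses for 48 h at 37°C. EC50 is the concentration bringing MTS relative growth halfway between the DFMO+Spd and DFMO-only controls. Runs were done twice in triplicate, with SD.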

[13] = target: Large neutral amino acids transporter small subunit 1 (Homo sapiens) (UniProt Q01650); experiment: Inhibition of LAT1-mediated amino acid transport in human L3.6PL cells assessed as reduction in intracellular leucine level by measuring leucine level per mg protein in cell lysate at 2 uM measured after 72 hrs by LCMS analysis (reference value: 232 +/- 10 pmol/mg); type: cell-based; summary of the method: as §1
[14] = test system: L3.6pl; experiment: Effect on polyamine level in human L3.6PL cells assessed as decrease in intracellular spermidine level at 7 uM measured after 72 hrs in presence of amine oxidase suppressor aminoguanidine […] relative to control; type: functional; set-up: scale not given: the % may be the effect or the level left
[15] = test system: CHO-K1; experiment: Potentiation of 0.5 uM N-(anthracenylmethyl) homospermidine-induced toxicity in CHOK1 cells assessed as increase in Ant-44-induced reduction in cell growth measured after 48 hrs in presence of amine oxidase suppressor aminoguanidine by MTS assay; type: functional, cell-based; conditions: Cricetulus griseus
Summary of the method: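 CHO K1 cells were pretreated 24 h with 1 mM aminoguanidine, then given fixed Ant-44 (0.5 μM) plus increasing compound (up to 5 μM) for 48 h at 37°C. MTS growth was read, with EC50 defined as the dose halving growth relative to Ant-44 alone. Runs were done twice in triplicate, with SD.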

[16] = test system: L3.6pl; experiment: Cytotoxicity against human L3.6PL cells assessed as reduction in cell viability at 1 uM measured after 72 hrs by MTS assay; type: cell-based
Summary of the method: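 L3.6pl cells given compound at increasing concentrations, alone or with Ant-44 fixed at 2 μM, for 72 h at 37°C. % cell growth by MTS against an untreated control run in parallel, in triplicate.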

[17] = test system: L3.6pl; experiment: Effect on polyamine level in human L3.6PL cells assessed as decrease in intracellular putrescine level at 1 uM measured after 72 hrs in presence of amine oxidase suppressor aminoguanidine and Ant-44 by LCMS analysis; type: functional, cell-based
Summary of the method: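 L3.6pl cells dosed with Ant-44 fixed at 2 μM plus increasing compound for 72 h at 37°C. Intracellular polyamines and Ant-44 given as nmol/mg protein, in duplicate, with a parallel untreated control.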

[18] = target: Large neutral amino acids transporter small subunit 1 (Homo sapiens) (UniProt Q01650); experiment: Inhibition of LAT1-mediated [3H]-leucine uptake in human L3.6PL cells at 2 to 7 uM preincubated for 24 hrs at 37 degree C followed by HBBS addition and compound washout and subsequent compound dosing measured after 30 mins by scintillation counter method; type: cell-based
Summary of the method: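 L3.6pl cells were preincubated 24 h at 37°C with compound, washed and placed in HBSS. Compound was then added back just before ³H-leucine, followed by a 30 min incubation at 37°C. After cold washes, radioactivity was counted and normalized to μg protein.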

[19] = target: Large neutral amino acids transporter small subunit 1 (Homo sapiens) (UniProt Q01650); experiment: Induction of LAT1-mediated polyamine efflux in human L3.6PL cells assessed as increase in [3H]leucine efflux at 60 uM measured after 30 mins at 37 degC by scintillation counting method; type: cell-based
Summary of the method: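 L3.6pl cells preloaded 5 min at 37°C with 3H-leucine and washed three times with cold HBSS. Compound (60 μM) given alone for 30 min at 37°C. Radioactivity of released 3H-leucine counted in the supernatant. Untreated and 100 μM unlabeled leucine lanes set the efflux range.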

Sequence of Large neutral amino acids transporter small subunit 1 (Homo sapiens) (Q01650 whole entry): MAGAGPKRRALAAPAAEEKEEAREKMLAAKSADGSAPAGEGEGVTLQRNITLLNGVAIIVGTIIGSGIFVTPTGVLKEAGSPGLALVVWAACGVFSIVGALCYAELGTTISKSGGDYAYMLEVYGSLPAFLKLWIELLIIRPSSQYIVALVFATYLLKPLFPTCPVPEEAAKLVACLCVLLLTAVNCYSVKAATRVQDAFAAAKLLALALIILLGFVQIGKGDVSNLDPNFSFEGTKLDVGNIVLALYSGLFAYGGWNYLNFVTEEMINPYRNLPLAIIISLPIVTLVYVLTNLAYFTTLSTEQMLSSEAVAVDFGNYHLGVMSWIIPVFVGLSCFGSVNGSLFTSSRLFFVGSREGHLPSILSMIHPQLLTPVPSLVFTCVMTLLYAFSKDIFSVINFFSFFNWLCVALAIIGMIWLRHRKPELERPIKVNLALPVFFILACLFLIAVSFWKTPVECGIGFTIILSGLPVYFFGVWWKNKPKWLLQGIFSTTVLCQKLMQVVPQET

CC(C)CCN1CCN([C@@H](CNCc2ccccc2)CC2CCCCC2)C[C@@H]1CC(C)C
Activity [1]: 41 pmol/mg
Activity [2]: Active
Activity [3]: 17686 pmol/mg
Activity [4]: 11954 pmol/mg
Activity [5]: Non-Toxic
Activity [6]: 34033 pmol/mg
Activity [7]: 30%
inhibition [8]: inactive
Activity [9]: inactive
Activity [10]: Active
Activity [11]: 485 pmol/mg
inhibition [12]: inactive
Activity [13]: 152 pmol/mg
Activity [14]: 50%
Activity [15]: Dose-dependent effect
EC50 ([15]; CHO-K1, 48 h): 60 nM
Activity [16]: Non-Toxic
Activity [17]: Active
inhibition [18]: inactive
Activity [19]: Active
